Measurements published in ChEMBL document CHEMBL1154907, “Synthesis and preclinical evaluations of 2-(2-fluorophenyl)-6,7-methylenedioxyquinolin-4-one monosodium phosphate (CHM-1-P-Na) as a potent antitumor agent” (J Med Chem, 2010).
Values after ≈ are worked out from the molar mass of the structure shown. Active and inactive are the calls of the source. The calls are words filed in the database; no cut-off is given here.

Key:
OVCAR-3 [1] = assay: Growth inhibition of human OVCAR-3 cells by SRB assay; type: functional
Summary of the method: (§1)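 Human cancer cell panel; five concentrations from 10^-4 to 10^-8 M; growth measured by sulforhodamine B colorimetric method; GI50, TGI and LC50 derived from computer-analysed dose-response curves.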

SK-OV-3 [2] = assay: Induction of mitotic arrest in human SKOV3 cells assessed as increase in […] upregulation at 10 uM after 24 hrs by SDS-PAGE; type: functional, cell-based
Summary of the method: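 SKOV-3 cells treated with vehicle (DMSO) or 10 μM for indicated times, or indicated doses for 24 h; whole-cell lysates resolved by SDS-PAGE, blotted and probed with anti-BubR1 mouse mAb; ECL detection.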

[3] = Half life in CD1 mouse at 10 mg/kg, ip; type: ADME, organism-based; design: dose 10 mg/kg, route intraperitoneal; settings: in vivo
Summary of the method: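 Male CD-1 (Crl.) mice, 22-24 g, single 10 mg/kg ip bolus of parent drug in cremophor/DMSO/saline (20/5/75, v/v; 2 mg/mL, 5 mL/kg). Blood sampled at 0, 5, 15, 30 min, 1, 1.5, 2, 4, 6, 9, 24, 27 h, three mice per time point. Plasma extracted with acetonitrile, analysed by LC-MS/MS. Parameters calculated from mean plasma concentrations.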

SK-OV-3 [4] = assay: Cell cycle arrest in human SKOV3 cells assessed as increase in accumulation of hypodiploid cells at 10 uM after 48 hrs by propidium iodide-based flow cytometry; type: functional
Summary of the method: (§2)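 SKOV-3 cells (DMEM/F-12, 10% fetal calf serum) treated with 10 μM for 6, 12, 24, 36 or 48 h; trypsinized, PBS-washed, fixed in 70% ice-cold ethanol overnight at -20 °C, RNase A treated, propidium iodide stained; DNA content by flow cytometry, phase percentages and hypodiploid fraction scored.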

[5] = AUC (0 to infinity) in CD1 mouse at 10 mg/kg, ip; type: ADME, organism-based; design: dose 10 mg/kg, route intraperitoneal, time infinity; settings: plasma
Summary of the method: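 Male CD-1 (Crl.) mice (22-24 g), single 10 mg/kg dose. Prodrug in 9% NaHCO3/water (1 mg/mL) given iv by tail vein or po by gavage after 4 h fast; parent given ip in cremophor/DMSO/saline 20/5/75 (2 mg/mL). Plasma sampled to 27 h, three mice per time point, acetonitrile precipitation, LC-MS/MS (ESI positive); parameters from mean plasma concentrations.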

KM12 = assay: Growth inhibition of human KM12 cells by SRB assay; type: functional; summary of the method: as §1
MKN-74 = assay: Growth inhibition of human MKN74 cells by SRB assay; type: functional; summary of the method: as §1
LOX IMVI = assay: Growth inhibition of human LOXIMVI cells by SRB assay; type: functional; summary of the method: as §1
Rattus norvegicus = organism: Rattus norvegicus; assay: Displacement of […] from benzodiazepine binding site of rat GABAA receptor at 10 uM radioligand binding assay
Summary of the method: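 Radioligand binding screen run by contract lab under standard protocols; rat GABA_A sites; single-point inhibition at 10 μM, with IC50 determined where inhibition was significant.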

NCI-H226 = assay: Growth inhibition of human NCI-H226 cells by SRB assay; type: functional; summary of the method: as §1
DMS-273 = assay: Growth inhibition of human DMS273 cells by SRB assay; type: functional; summary of the method: as §1
NCI-H460 = assay: Growth inhibition of human NCI-H460 cells by SRB assay; type: functional; summary of the method: as §1
OVCAR-3 [6] = assay: Antitumor activity against human OVCAR-3 cells xenografted in nude mouse assessed as increase in lifespan of organism at 134 mg/kg, ip administered in Q7D x 3 schedule relative to control; type: functional; settings: route intraperitoneal
[7] = Growth inhibition of human RXF631L cells by SRB assay; type: functional, RXF 631
Summary of the method: (§3)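 Cancer cell panel; growth measured by sulforhodamine B colorimetric method across five concentrations from 10^-4 to 10^-8 M; GI50, TGI and LC50 derived from computer-analysed dose-response curves.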

A549 = assay: Growth inhibition of human A549 cells by SRB assay; type: functional; summary of the method: as §1
SF-268 = assay: Growth inhibition of human SF268 cells by SRB assay; type: functional; summary of the method: as §3
U-251 = assay: Growth inhibition of human U251 cells by SRB assay; type: functional; summary of the method: as §3
MCF7 = assay: Growth inhibition of human MCF7 cells by SRB assay; type: functional; summary of the method: as §1
[8] = Growth inhibition of human HBC4 cells by SRB assay; type: functional; summary of the method: as §1
[9] = Growth inhibition of human DMS144 cells by SRB assay; type: functional; summary of the method: as §1
HCC 2998 = assay: Growth inhibition of human HCC2998 cells by SRB assay; type: functional; summary of the method: as §1
SK-OV-3 [10] = assay: Cell cycle arrest in human SKOV3 cells assessed as decrease in accumulation at G0/G1 phase at 10 uM after 36 hrs by propidium iodide-based flow cytometry; type: functional; summary of the method: as §2
DU-145 = assay: Growth inhibition of human DU145 cells by SRB assay; type: functional; summary of the method: as §1
[11] = Growth inhibition of human BSY1 cells by SRB assay; type: functional, BSY-1; summary of the method: as §1
HCT-15 = assay: Growth inhibition of human HCT15 cells by SRB assay; type: functional; summary of the method: as §1
NCI-H23 = assay: Growth inhibition of human NCI-H23 cells by SRB assay; type: functional; summary of the method: as §1
SK-OV-3 [12] = assay: Induction of mitotic arrest in human SKOV3 cells assessed as microtubule disruption at 10 uM after 24 hrs by SDS-PAGE; type: functional, cell-based
[13] = Solubility in water; type: physicochemical; settings: buffer
OVCAR-5 = assay: Growth inhibition of human OVCAR5 cells by SRB assay; type: functional; summary of the method: as §1
PC-3 = assay: Growth inhibition of human PC3 cells by SRB assay; type: functional; summary of the method: as §1

SMILES: O=c1cc(-c2ccccc2F)[nH]c2cc3c(cc12)OCO3
- GI50 (OVCAR-3 [1]; OVCAR-3): 7080 nM
- CC50 (OVCAR-3 [1]; OVCAR-3, read-out: pLC50 (converted)): > 100000 nM
- TGI (OVCAR-3 [1]; OVCAR-3, read-out: pTGI): > 100000 nM
- Activity (SK-OV-3 [2]): Active
- half-life [3]: 7.3 h
- Activity (SK-OV-3 [4]): Active
- AUC(0-inf) [5]: 417 ng·h/mL
- GI50 (KM12; KM12): 67.6 nM
- CC50 (KM12; KM12, read-out: pLC50 (converted)): > 100000 nM
- TGI (KM12; KM12, read-out: pTGI): > 100000 nM
- GI50 (MKN-74; MKN-74): 162 nM
- CC50 (MKN-74; MKN-74, read-out: pLC50 (converted)): > 100000 nM
- TGI (MKN-74; MKN-74, read-out: pTGI (converted)): 871 nM
- GI50 (LOX IMVI): 123 nM
- CC50 (LOX IMVI; read-out: pLC50 (converted)): > 100000 nM
- TGI (LOX IMVI; read-out: pTGI (converted)): 676 nM
- inhibition (Rattus norvegicus): 83%
- GI50 (NCI-H226; NCI-H226): 355 nM
- CC50 (NCI-H226; NCI-H226, read-out: pLC50 (converted)): > 100000 nM
- TGI (NCI-H226; NCI-H226, read-out: pTGI): > 100000 nM
- GI50 (DMS-273; DMS-273): 56.2 nM
- CC50 (DMS-273; DMS-273, read-out: pLC50 (converted)): > 100000 nM
- TGI (DMS-273; DMS-273, read-out: pTGI): > 100000 nM
- GI50 (NCI-H460; NCI-H460, read-out: pGI50 (converted)): > 100000 nM
- CC50 (NCI-H460; NCI-H460, read-out: pLC50 (converted)): > 100000 nM
- TGI (NCI-H460; NCI-H460, read-out: pTGI): > 100000 nM
- Activity (OVCAR-3 [6]): 133%
- GI50 ([7]; RXF 631): 79.4 nM
- CC50 ([7]; RXF 631, read-out: pLC50 (converted)): > 100000 nM
- TGI ([7]; RXF 631, read-out: pTGI (converted)): 501 nM
- GI50 (A549; A549): 692 nM
- CC50 (A549; A549, read-out: pLC50 (converted)): > 100000 nM
- TGI (A549; A549, read-out: pTGI): > 100000 nM
- GI50 (SF-268; SF-268): 100 nM
- CC50 (SF-268; SF-268, read-out: pLC50 (converted)): > 100000 nM
- TGI (SF-268; SF-268, read-out: pTGI): > 100000 nM
- GI50 (U-251; U-251): 69.2 nM
- CC50 (U-251; U-251, read-out: pLC50 (converted)): > 100000 nM
- TGI (U-251; U-251, read-out: pTGI (converted)): 18200 nM
- GI50 (MCF7; MCF7): 158 nM
- CC50 (MCF7; MCF7, read-out: pLC50 (converted)): > 100000 nM
- TGI (MCF7; MCF7, read-out: pTGI): > 100000 nM
- GI50 ([8]; HBC4): 347 nM
- CC50 ([8]; HBC4, read-out: pLC50 (converted)): > 100000 nM
- TGI ([8]; HBC4, read-out: pTGI): > 100000 nM
- GI50 ([9]; DMS144): 53.7 nM
- CC50 ([9]; DMS144, read-out: pLC50 (converted)): > 100000 nM
- TGI ([9]; DMS144, read-out: pTGI (converted)): 676 nM
- GI50 (HCC 2998; HCC 2998): 129 nM
- CC50 (HCC 2998; HCC 2998, read-out: pLC50 (converted)): > 100000 nM
- TGI (HCC 2998; HCC 2998, read-out: pTGI (converted)): 1260 nM
- Activity (SK-OV-3 [10]): Active
- GI50 (DU-145; DU-145): 50.1 nM
- CC50 (DU-145; DU-145, read-out: pLC50 (converted)): > 100000 nM
- TGI (DU-145; DU-145, read-out: pTGI (converted)): 562 nM
- GI50 ([11]; BSY-1): 324 nM
- CC50 ([11]; BSY-1, read-out: pLC50 (converted)): > 100000 nM
- TGI ([11]; BSY-1, read-out: pTGI (converted)): 13200 nM
- GI50 (HCT-15; HCT-15): 50.1 nM
- CC50 (HCT-15; HCT-15, read-out: pLC50 (converted)): > 100000 nM
- TGI (HCT-15; HCT-15, read-out: pTGI): > 100000 nM
- GI50 (NCI-H23; NCI-H23): 1170 nM
- CC50 (NCI-H23; NCI-H23, read-out: pLC50 (converted)): > 100000 nM
- TGI (NCI-H23; NCI-H23, read-out: pTGI): > 100000 nM
- Activity (SK-OV-3 [12]): Active
- solubility [13]: 0.013 µg/mL (≈ 0.0459 µM)
- GI50 (OVCAR-5; OVCAR-5): 813 nM
- CC50 (OVCAR-5; OVCAR-5, read-out: pLC50 (converted)): > 100000 nM
- TGI (OVCAR-5; OVCAR-5, read-out: pTGI): > 100000 nM
- GI50 (PC-3; PC-3): 75.9 nM
- CC50 (PC-3; PC-3, read-out: pLC50 (converted)): > 100000 nM
- TGI (PC-3; PC-3, read-out: pTGI): > 100000 nM
